A selection: hits, their analogues and other compounds. The true share with any hit is near 3.1%.
NadD block: blocks S. aureus nicotinate mononucleotide adenylyltransferase; purified NadD enzyme, colorimetric absorbance read-out; inhibition, % at 20 µM; 360,000 compounds, 0.78% hits; in the data active means inhibition above about 26%
PP1 inh: PP1-alpha (human) inhibition in PP5 counter-screen; inhibition, % at 6.7 µM; 320,000 compounds, 0.9% hits; P62136; purified PP1alpha, OMFP fluorescence;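 active means inhibition above the mean inhibition of all tested compounds plus 3 SD, computed separately for each screening campaign, cut at about 15% in these data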
Target sequence (P62136 whole entry, looked up): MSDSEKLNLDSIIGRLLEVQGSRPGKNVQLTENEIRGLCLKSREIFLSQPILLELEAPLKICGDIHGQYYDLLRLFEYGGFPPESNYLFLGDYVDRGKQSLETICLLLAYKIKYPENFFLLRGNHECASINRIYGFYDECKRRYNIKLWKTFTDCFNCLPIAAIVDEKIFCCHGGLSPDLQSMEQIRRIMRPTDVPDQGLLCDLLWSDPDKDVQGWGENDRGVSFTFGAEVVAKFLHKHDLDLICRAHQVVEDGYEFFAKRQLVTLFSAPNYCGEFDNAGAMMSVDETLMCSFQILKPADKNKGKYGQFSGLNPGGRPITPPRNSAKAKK
PP5 primary: PP5 (human) phosphatase inhibition | purified PP5c, OMFP substrate fluorescence | inhibition, % at 6.7 µM | 320,000 compounds, 0.18% hits;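 active means inhibition above the campaign's mean inhibition across all tested compounds plus 3 SD, cut at about 9.5% in these data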
Myeloid diff 2: promotes myeloid progenitor differentiation; calls only at 10 µM; ER-HoxA9 myeloid progenitors, lysozyme-GFP differentiation, flow cytometry; 360,000 compounds, 1% hits; AID 624256;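 active means normalized GFP-positive differentiation at or above the plate's own cutoff, the solvent-only control mean plus 3 SD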;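 further: cells exposed to compound for four days before flow analysis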
HCV core dimer: blocks dimerization of HCV core protein; inhibition, % at 5 µM; 300,000 compounds, 0.33% hits; TR-FRET GST/Flag-core106 dimerization, 1536-well; AID 1899;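 active means inhibition above the mean of all tested compounds plus 3 SD, set per screening campaign, cut at about 45% in these data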
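test system = GST/Flag-tagged HCV core106 proteins | probe or stimulus = Eu donor and XL665 acceptor anti-tag antibodies | times = compound-protein-antibody incubation 4 h at 22.5 °C | signal = TR-FRET, excitation 340 nm, emission 617 and 671 nm | measure = percent inhibition of core106 dimerization signal | controls = wells lacking GST-core106 and wells with excess unlabelled core106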
CTSL1 counter: blocks F. hepatica cathepsin L1 in PFM18AAP counter-screen; recombinant F. hepatica cathepsin L1, Z-Leu-Arg-MCA fluorescence; inhibition, % at 5.96 µM; 300,000 compounds, 0.49% hits;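 active means inhibition above the mean of all tested compounds plus 3 SD, set per screening campaign, cut at about 17% in these data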
PP1 confirm: confirmation of human PP1 phosphatase inhibitors | shares compounds with PP1 inh | purified PP1alpha, OMFP substrate fluorescence | AID 2358 | 1,900 compounds, 52% hits | inhibition, % at 6.7 µM;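 active means mean PP1 inhibition above a set limit taken from the earlier primary screen, cut at about 15% in these data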
PP5 inh counter: inhibits human PP5 phosphatase in PP1 counter-screen; shares compounds with PP1 inh; purified PP5c, OMFP fluorescence; inhibition, % at 6.7 µM; 1,900 compounds, 4% hits; AID 2360;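 active means mean PP5 inhibition over triplicate wells above about 9.5% taken from the earlier PP1 screen, limit read from the data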
NadD inh conf: confirmation of Staphylococcus aureus NadD inhibitors; shares compounds with NadD block; purified S. aureus NadD, colorimetric enzyme assay; inhibition, % at 20 µM; 2,000 compounds, 13% hits; AID 624309; in the data active means inhibition mostly above about 42%, no sharp cut-off; inactive means mostly below about 42%
Large screens that a line does not name were inactive (follow-up assays come after a bar, where shown); ! = not active in a repeat.

c1ccc2c(CN3CCN(C4CCCCC4)CC3)c[nH]c2c1	NadD block 38 | NadD inh conf inactive
COC(=O)C1=C(c2cccc(OCc3ccccc3)c2)C[C@@H]2CC[C@H]1N2C(=O)NCc1cccc(OC)c1	none (no result: HCV core dimer, CTSL1 counter)
Cc1cccc(C)c1-n1nnnc1C(CCc1ccccc1)N1CCC(n2c(=O)[nH]c3ccccc32)CC1 (stereo unspecified)	NadD block 30 (no result: PP1 inh, PP5 primary, HCV core dimer, CTSL1 counter) | NadD inh conf inactive
COc1ccc(N2C(=O)/C(=C/c3ccc(N(C)C)o3)C(=O)NC2=S)cc1	none
CCOC(=O)[C@]1(C#N)[C@@H]2C=CC(C(N)=O)=CN2[C@@H](C(N)=O)[C@@H]1c1ccc(F)cc1	none
COC(=O)C1=C(c2ccc(-c3ccccc3)c(F)c2)C[C@@H]2CC[C@H]1N2C(=O)NCc1cccc2ccccc12	PP1 inh 23 (no result: HCV core dimer, CTSL1 counter) | PP1 confirm inactive | PP5 inh counter inactive
COCCO[C@H]1CCC2C3CC=C4C[C@@H](O)CC[C@]4(C)C3CC[C@@]21C (stereo partly specified)	none (no result: PP1 inh, PP5 primary, HCV core dimer, CTSL1 counter)
CC[C@H]1CN2CCC1C[C@H]2[C@H](O)c1ccnc2ccc(OC)cc12 (stereo partly specified)	NadD block 48 | NadD inh conf inactive
O=C(O)C1C2CCC(O2)C1C(=O)Nc1cccc(Br)c1 (stereo unspecified)	PP1 inh 69, PP5 primary 69 | PP1 confirm inactive | PP5 inh counter 19
C=C(CO)CC1CC(O)[C@]2(C)OC3CC4OC5C[C@]6(C)O[C@]7(C)CCC8OC9C[C@]%10(C)OC%11C(C)=CC(=O)OC%11CC%10OC9C[C@@H](C)C8OC7CC6O[C@]5(C)C/C=C\C4OC3CC2O1 (stereo partly specified)	none
COc1ccc2nc(-c3ccc(CN4CCC(n5c(=O)[nH]c6ccccc65)CC4)cc3)c(-c3ccccc3)nc2c1	NadD block 37 (no result: PP1 inh, PP5 primary, HCV core dimer, CTSL1 counter) | NadD inh conf inactive
NNC(=O)c1nc[nH]c1C(=O)Nc1ccc(Cl)cc1C(=O)c1ccccc1	NadD block 48 (no result: PP1 inh, PP5 primary, HCV core dimer, CTSL1 counter) | NadD inh conf inactive
O=C(Nc1ccc(Cl)cc1C(=O)c1ccccc1)c1ccco1	none
COc1cc2c(cc1O)C[C@H]1NCCc3cc4c(c-2c31)OCO4	NadD block 34 | NadD inh conf inactive
COc1cc(C=NNC(=S)Nc2ccc(S(=O)(=O)N3CCCCC3)cc2)cc(OC)c1OC	none (no result: PP1 inh, PP5 primary, HCV core dimer, CTSL1 counter)
O=C1NC(=O)N(Cc2ccco2)C(=O)/C1=C/c1ccc(-c2cccc([N+](=O)[O-])c2)o1	NadD block 67, PP1 inh 33 | PP1 confirm 16 | PP5 inh counter inactive
O=c1[nH]c(O)c(/C=C2\C=Nc3ccc(OCc4ccccc4)cc32)c(=O)[nH]1	PP1 inh 19 | PP1 confirm 24 | PP5 inh counter inactive
COC(=O)C1=C(c2cccc(OCc3ccccc3)c2)C[C@@H]2CC[C@H]1N2C(=O)NCc1ccc(C(C)(C)C)cc1	PP1 inh 20 (no result: HCV core dimer, CTSL1 counter) | PP1 confirm inactive | PP5 inh counter inactive
O=P1(N(CCCl)CCCl)NCCCO1 (stereo unspecified)	none
CN(C)[C@@H]1C(=O)C(C(N)=O)=C(O)[C@@]2(O)C(=O)C3=C(O)c4c(O)cccc4[C@@](C)(O)[C@H]3[C@H](O)[C@@H]12	NadD block 38!, PP1 inh 44 | PP1 confirm 20 | PP5 inh counter inactive
CCCCn1c(N)c(C(=O)OCC2CCCO2)c2nc3ccccc3nc21 (stereo unspecified)	none
Cc1cc(-c2cc(C)c(N)c(C)c2)cc(C)c1N	none (no result: PP1 inh, PP5 primary, HCV core dimer, CTSL1 counter)
O=c1[nH]c(=S)[nH]c(O)c1N=Nc1ccc(S(=O)(=O)N2CCc3ccccc32)cc1	NadD block 49 | NadD inh conf 70
CC[C@H]1CN2CCC1C[C@@H]2[C@@H](O)c1ccnc2ccc(OC)cc12 (stereo partly specified)	none (no result: PP1 inh, PP5 primary, HCV core dimer, CTSL1 counter)
CN(C)[C@@H]1C(=O)C(C(N)=O)=C(O)[C@@]2(O)C(=O)C3=C(O)c4c(O)cccc4[C@@](C)(O)C3C[C@@H]12 (stereo partly specified)	none

Bioassay records deposited in PubChem BioAssay by several laboratories.
